Experimental data from PubChem BioAssay.
Calls of active or inactive are those of the source.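 Rule for the calls, unless noted: active = viability at or below 30% in both replicate assays; inconclusive = viability at or below 30% in just one of the two assays; inactive = the rest.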

Assays:
[1] = Her2 expression decrease, cell viability multiplex – SKBR3 breast tumor cells, AlphaScreen, ATP viability, primary screen (AID 461;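 active = Her2 level under about 52% in both replicate screens, with viability over 70% of control, limit read from the data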;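 for Her2 level: lower value means less Her2 protein in the cells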;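 for viability: percent of carrier control wells set as 100% viability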); conditions: SKBR3 Her2 protein level, 18-24 h, measured here: SKBR3 viability, ATP luminescence, at 10 µM
[2] = target: Receptor tyrosine-protein kinase erbB-2 (Homo sapiens) (UniProt P04626); experiment: as above; conditions: 18-24 h, at 10 µM, stronger effect = lower value
Chain of Receptor tyrosine-protein kinase erbB-2 (Homo sapiens) (P04626 whole entry, looked up): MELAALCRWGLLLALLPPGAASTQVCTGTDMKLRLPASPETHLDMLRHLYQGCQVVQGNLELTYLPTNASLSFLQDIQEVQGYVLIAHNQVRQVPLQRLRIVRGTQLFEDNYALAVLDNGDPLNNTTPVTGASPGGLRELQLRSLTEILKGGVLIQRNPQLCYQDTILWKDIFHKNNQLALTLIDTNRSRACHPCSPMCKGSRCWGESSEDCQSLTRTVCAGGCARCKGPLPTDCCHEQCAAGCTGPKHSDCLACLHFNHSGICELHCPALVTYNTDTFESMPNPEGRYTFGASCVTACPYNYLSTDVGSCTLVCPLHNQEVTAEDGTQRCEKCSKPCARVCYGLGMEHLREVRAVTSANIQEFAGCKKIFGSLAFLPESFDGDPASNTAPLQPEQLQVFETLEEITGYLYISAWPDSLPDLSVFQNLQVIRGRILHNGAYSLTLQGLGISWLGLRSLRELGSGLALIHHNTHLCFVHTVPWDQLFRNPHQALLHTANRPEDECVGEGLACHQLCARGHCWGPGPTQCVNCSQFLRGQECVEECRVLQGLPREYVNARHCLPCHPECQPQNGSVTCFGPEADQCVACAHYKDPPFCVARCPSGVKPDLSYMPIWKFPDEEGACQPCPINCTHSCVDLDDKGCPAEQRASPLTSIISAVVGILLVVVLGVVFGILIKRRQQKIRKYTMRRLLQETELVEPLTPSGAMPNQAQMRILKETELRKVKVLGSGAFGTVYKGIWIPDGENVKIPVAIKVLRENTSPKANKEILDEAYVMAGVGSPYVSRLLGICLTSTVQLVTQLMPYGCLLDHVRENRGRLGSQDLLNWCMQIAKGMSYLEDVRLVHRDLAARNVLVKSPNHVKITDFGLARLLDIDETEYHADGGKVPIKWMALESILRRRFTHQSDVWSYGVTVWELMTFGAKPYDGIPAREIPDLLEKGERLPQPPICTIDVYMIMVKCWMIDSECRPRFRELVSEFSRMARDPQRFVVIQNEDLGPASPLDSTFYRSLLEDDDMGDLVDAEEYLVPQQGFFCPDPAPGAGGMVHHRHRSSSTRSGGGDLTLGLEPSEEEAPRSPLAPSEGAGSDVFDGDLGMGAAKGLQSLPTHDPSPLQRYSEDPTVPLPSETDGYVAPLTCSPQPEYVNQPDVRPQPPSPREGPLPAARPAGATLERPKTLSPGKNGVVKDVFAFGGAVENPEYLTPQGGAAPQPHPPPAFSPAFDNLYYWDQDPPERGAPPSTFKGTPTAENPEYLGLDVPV

[3] = reduced viability of SK-BR-3 breast cancer cells – cell-based, 24 h, human, pilot screen (AID 572;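 active = viability at or below 10% of carrier control in both of two separate runs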;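 note: compound exposure lasted between 18 and 24 h rather than exactly 24 h; 100% = carrier-treated control wells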); conditions: SK-BR-3 viability, CellTiter-Glo luminescence, at 10 µM, stronger effect = lower value
[4] = HUVEC growth inhibition – cell-based, human, primary screen (AID 575); conditions: HUVEC proliferation, CellTiter-Glo luminescence, 72 h; at 10 µM; stronger effect = lower value;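 note: 100% = median of untreated cell wells with 0.1% DMSO on each plate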
Method in brief: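 Assay system: Primary human umbilical vein endothelial cells | Quantity: 1250 cells per well | Medium: Supplemented EBM, 2% fetal bovine serum | Detection: CellTiter-Glo luminescence measuring cellular ATP | Read-out: % viability vs DMSO wells | Plate: Collagen-coated 384-well format | Times: 72 h exposure, 37 °C, 5% CO2, 30 min RT equilibration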

[5] = MRP1 drug-resistance reversers in H69AR cells – cell-based, doxorubicin co-treatment, pilot screen (AID 601;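 active = viability loss from added drug above about 55%, and viability with drug at most 40%, in both replicates, limit read from the data, passing the limit was not always enough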); conditions: CellTiter-Glo, 72 h, at 10 µM; for differential viability (reversal): stronger effect = higher value
[6] = yeast transport mutant growth inhibition pilot in 384-well plates, post-Golgi transport modulator project (AID 636; in the data active = inhibition above about 31%); conditions: absorbance 615 nm, about 18 h, stronger effect = higher value
[7] = growth suppression of yeast trafficking mutant, preliminary HTS, modulators of trafficking downstream of Golgi apparatus project, 1536-format plate, OD 615 nm (AID 637; in the data active = inhibition above about 30%); conditions: yeast transport mutant growth, absorbance 615 nm, 18 h; stronger effect = higher value
[8] = H69AR cells + 2 uM doxorubicin, measured here: viability with 2 uM doxorubicin, stronger effect = lower value
[9] = H69AR cells, compound alone cytotoxicity

Cc1ccc2nc(NC(=O)C3CCN(S(=O)(=O)c4cccc5nsnc45)CC3)sc2c1
viability [1]: 85.5% | Her2 level [2]: 63.5% (inactive) | viability [3]: 85.5% (inactive) | viability [4]: 42.8% (inactive) | differential viability (reversal) ([5]; H69AR cells + 2 uM doxorubicin): -10.7% (inactive) | viability [5, 8]: 76.5% | viability [5, 9]: 65.8% | inhibition [6]: -5.07% (inactive) | inhibition [7]: 10.3% (inactive)

COc1cccc(C(=O)Nc2c(C(N)=O)oc3ccccc23)c1
viability [1]: 86.5% | Her2 level [2]: 69% (inactive) | viability [3]: 86.5% (inactive) | viability [4]: 65.9% (inactive) | differential viability (reversal) ([5]; H69AR cells + 2 uM doxorubicin): -13.6% (inactive) | viability [5, 8]: 62.4% | viability [5, 9]: 48.7% | inhibition [6]: -5.33% (inactive) | inhibition [7]: 3% (inactive)

CCOC(=O)c1sc(Nc2nc3c(OC)cccc3s2)nc1C
viability [1]: 81.5% | Her2 level [2]: 72% (inactive) | viability [3]: 81.5% (inactive) | viability [4]: 63.3% (inactive) | differential viability (reversal) ([5]; H69AR cells + 2 uM doxorubicin): -7.45% (inactive) | viability [5, 8]: 66.6% | viability [5, 9]: 59.2% | inhibition [6]: 0.13% (inactive) | inhibition [7]: -4.76% (inactive)

CC(=O)c1ccccc1Oc1nc(CN2CCOCC2)nc2scc(-c3cccs3)c12
viability [1]: 87.5% | Her2 level [2]: 79% (inactive) | viability [3]: 87.5% (inactive) | viability [4]: 73.3% (inactive) | differential viability (reversal) ([5]; H69AR cells + 2 uM doxorubicin): 32.8% (inactive) | viability [5, 8]: 17.1% | viability [5, 9]: 49.9% | inhibition [6]: -8.24% (inactive) | inhibition [7]: 2.46% (inactive)

CCN(CC)CC(=O)Nc1ccc(-c2nc3cc(NC(=O)CN(CC)CC)ccc3o2)cc1
viability [1]: 91% | Her2 level [2]: 82.5% (inactive) | viability [3]: 91% (inactive) | viability [4]: 3.96% (active) | differential viability (reversal) ([5]; H69AR cells + 2 uM doxorubicin): -14.4% (inactive) | viability [5, 8]: 58.6% | viability [5, 9]: 44.2% | inhibition [6]: -2.13% (inactive) | inhibition [7]: -9.34% (inactive)
